Assay outcomes (PubChem)
In the library only some 2.2% were active in any assay of this set; here they are far more common.
Mcl1-Noxa inh: Mcl-1/Noxa interaction inhibition. 1.5% of 220,000 active. AID 1022. inhibition, % at 21.7 µM. Q07820. TR-FRET Mcl-1/Noxa peptide binding, 2 h;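 active = compounds that cut the protein-peptide binding signal by more than 50% relative to plate controls in a single-dose test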;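 also: His-tagged Mcl-1 with rhodamine Noxa BH3 peptide and terbium anti-His antibody; 0% = Mcl-1 plus Noxa peptide wells and 100% = peptide-only wells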
MCL1-BIM inh: MCL1-BIM-BH3 interaction inhibition (human); Q07820; GST-MCL1 / FITC-Bim-BH3 fluorescence polarization; inhibition, % at 10.9 µM; 0.68% of 320,000 active;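 active = inhibition above the mean inhibition of all tested compounds plus 3 SD, set per campaign, cut at about 40% in these data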;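 also: 0% = DMSO wells and 100% = unlabeled Bim-BH3 peptide control; higher means more loss of mP so more displacement of Bim peptide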
RBBP9 inh: human RBBP9 hydrolase inhibition | recombinant RBBP9, FP-Rh probe fluorescence polarization | inhibition, % at 7.94 µM | 0.2% of 220,000 active | AID 1515;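 active = inhibition above the campaign mean of all tested compounds plus 3 SD, cut at about 14% in these data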;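 also: plate controls were DMSO wells with RBBP9 for no effect and wells lacking RBBP9 protein for full effect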
Target sequence (O75884 whole entry, looked up): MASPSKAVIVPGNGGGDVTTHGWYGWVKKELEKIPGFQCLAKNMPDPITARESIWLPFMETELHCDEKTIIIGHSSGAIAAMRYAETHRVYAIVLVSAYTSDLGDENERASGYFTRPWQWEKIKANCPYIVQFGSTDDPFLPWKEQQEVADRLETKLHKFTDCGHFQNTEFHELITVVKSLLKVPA
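Assay system: recombinant human RBBP9; Reagent: Serine-hydrolase probe FP-Rh, 375 nM pre-mixing; Doses: 7.94 µM single dose, 0.794% DMSO; Incubation: 30 min then 45 min, 25 °C; Detection: fluorescence polarization (mP), excitation 525 nm, emission 598 nm; Evaluation: percent inhibition from mP, scaled between DMSO and no-protein wells.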
EBV gp42 inh: EBV gp42 inhibition; Q1HVG2; Fluorescence polarization binding assay, mP read-out; inhibition, % (tested at 21.74 µM); 0.42% of 220,000 active; in the data active = inhibition above about 50%
Target sequence (Q1HVG2 whole entry, looked up): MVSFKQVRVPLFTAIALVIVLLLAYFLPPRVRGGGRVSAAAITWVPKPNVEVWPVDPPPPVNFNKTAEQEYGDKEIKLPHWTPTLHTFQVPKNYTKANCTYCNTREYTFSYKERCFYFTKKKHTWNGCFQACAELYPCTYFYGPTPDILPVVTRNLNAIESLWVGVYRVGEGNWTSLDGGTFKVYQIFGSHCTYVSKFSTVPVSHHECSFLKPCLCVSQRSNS
Mcl1 Bid PPI: disrupts binding of human Mcl-1 to Bid peptide. TR-FRET Mcl-1/Bid-Dy647 peptide binding, 1536-well. inhibition, % at 21.7 µM. 0.97% of 220,000 active. AID 1021;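 active = compounds that cut the binding signal by more than half at the single screening dose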;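 also: His-tagged Mcl-1 with europium anti-His antibody binding Bid BH3 peptide; 0% = Mcl-1 plus peptide wells and 100% = peptide-only wells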
Bim-Mcl-1: human Bim-Mcl-1 interaction inhibition; inhibition, % at 10 µM; Q07820; 0.1% of 190,000 active; Bead-based flow cytometry, Bim peptide-Mcl-1 binding; in the data active = inhibition above about 40%;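 also: 0% = no compound tracer wells and 100% = peptide blocker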
Active calls of the source: *.

For CN(C)c1ccc(/C=c2/sc3n(c2=O)NC2(c4ccccc4)N(C)C(=O)N(C)C2(c2ccccc2)N=3)cc1 (configuration not stated) the results were Mcl1-Noxa inh -9.6, MCL1-BIM inh -4.1, RBBP9 inh -0.4, EBV gp42 inh 50.2*, Mcl1 Bid PPI 0.6 and Bim-Mcl-1 0.0.
Screening COc1cc(C(=O)O)c([N+](=O)[O-])c(OC)c1OC returned Mcl1-Noxa inh 3.7, MCL1-BIM inh -0.2, RBBP9 inh -10.5, EBV gp42 inh -10.7 and Mcl1 Bid PPI -5.3.
Screening S=c1[nH]nc(-c2ccncc2)n1/N=C/c1cn(-c2ccccc2)nc1-c1ccc(Cl)cc1 returned Mcl1-Noxa inh 62.0*, MCL1-BIM inh -3.2, RBBP9 inh 3.3, EBV gp42 inh -6.8 and Mcl1 Bid PPI -59.2.
`COc1cc(C2C(C#N)=C(N)Oc3cc(C)oc(=O)c32)cc2c1OCO2` (configuration not stated) gave Mcl1-Noxa inh 51.1*, MCL1-BIM inh 2.1, RBBP9 inh -4.0, EBV gp42 inh 16.3, Mcl1 Bid PPI -5.7 and Bim-Mcl-1 0.0.
`CSc1cccc(NC(=O)c2ccccc2N(C)S(C)(=O)=O)c1` gave Mcl1-Noxa inh 2.2, MCL1-BIM inh -8.7, RBBP9 inh -5.3, EBV gp42 inh -11.5, Mcl1 Bid PPI 1.2 and Bim-Mcl-1 -4.0.
For Cn1c(N)c(C#N)c2c(c1=S)CSC(C)(C)C2 the results were Mcl1-Noxa inh 20.3, MCL1-BIM inh 13.1, RBBP9 inh -2.9, EBV gp42 inh 7.0, Mcl1 Bid PPI -58.5 and Bim-Mcl-1 3.0.
N#Cc1nc(-c2ccc(OCc3ccc(Cl)cc3)cc2)oc1NCc1cccnc1 was read as Mcl1-Noxa inh 56.9*, MCL1-BIM inh 4.5, RBBP9 inh -0.9, EBV gp42 inh 16.2, Mcl1 Bid PPI 23.1 and Bim-Mcl-1 1.0.
For COc1ccc(C(=O)N2CCN(Cc3ccccc3C(F)(F)F)CC2)cc1 the results were MCL1-BIM inh 12.3.
For COCCn1c(=S)[nH]c2sc3c(c2c1=O)CCC(C)C3 (configuration not stated) the results were MCL1-BIM inh 3.8.
For COC(=O)C1=C(O)/C(=C\c2ccc(CNC(=O)C(=O)Nc3ccc(C)cc3)o2)N=C1C the results were Mcl1-Noxa inh 45.6, MCL1-BIM inh 19.3, RBBP9 inh 0.9, EBV gp42 inh -46.0, Mcl1 Bid PPI 17.6 and Bim-Mcl-1 1.0.
For CC(C)(C)C1N=C(c2ccc3ccccc3c2)OC1=O (configuration not stated) the results were MCL1-BIM inh -3.5.
`O=[N+]([O-])c1cccc(S(=O)(=O)c2ccc(NCCO)c([N+](=O)[O-])c2)c1` gave Mcl1-Noxa inh 26.7, MCL1-BIM inh -4.5, RBBP9 inh -0.2, EBV gp42 inh -6.3, Mcl1 Bid PPI 32.3 and Bim-Mcl-1 -3.0.
O=C(Nc1nc2n(n1)C(c1ccccc1)C=C(c1ccccc1)N2)c1ccco1 (configuration not stated) was read as Mcl1-Noxa inh 12.2, MCL1-BIM inh 40.0*, RBBP9 inh -4.8, EBV gp42 inh 14.7, Mcl1 Bid PPI -48.9 and Bim-Mcl-1 -5.0.
`CCCn1c(CN2CCN(C(=O)OCC)CC2)nc2cc(NC(=O)CC)ccc21` gave MCL1-BIM inh -4.3.
Screening O=C(N/N=C/c1cnc(N2CCCCC2)s1)c1ccc(Cl)cc1 returned Mcl1-Noxa inh 21.9, MCL1-BIM inh 1.0, RBBP9 inh -5.6, EBV gp42 inh -4.3, Mcl1 Bid PPI 2.5 and Bim-Mcl-1 0.0.
NC(=S)N/N=C/c1coc2c(ccc3ccccc32)c1=O was read as Mcl1-Noxa inh -1.7, MCL1-BIM inh 4.6, RBBP9 inh 2.2, EBV gp42 inh 32.6, Mcl1 Bid PPI 76.5* and Bim-Mcl-1 -4.0.
Screening CC1=C(C#N)c2nc(N)c(C#N)c(C)c2/C1=C\c1ccc(OCC(=O)O)c(Cl)c1 returned Mcl1-Noxa inh 57.1*, MCL1-BIM inh 33.3, RBBP9 inh -9.1, EBV gp42 inh 10.9 and Mcl1 Bid PPI 7.3.
`Cc1cc(NC2C3CC4CC(C3)CC2C4)n2ncnc2n1` (configuration not stated) gave Mcl1-Noxa inh -4.0, MCL1-BIM inh -33.9, RBBP9 inh -5.1, EBV gp42 inh -7.8, Mcl1 Bid PPI -4.3 and Bim-Mcl-1 10.0.
`Clc1ccc(/C=N/N2CCN(Cc3ccccc3)CC2)cc1` gave MCL1-BIM inh 5.9.
For CSc1ccc(CCNC(=O)CN2C(=O)CCSc3ccccc32)cc1 the results were MCL1-BIM inh 2.2.
For C/C=C\C=C/C(=O)Nc1cccc(C2=NOC3(C2)C[C@@H](C(N)=O)N(C(=O)/C=C/C=C\C)C3)c1 (some centres not stated) the results were Mcl1-Noxa inh 54.3*, MCL1-BIM inh 19.1, EBV gp42 inh -10.5 and Mcl1 Bid PPI -45.4.
For Nc1ccc(-c2ccc(N)c([N+](=O)[O-])c2)cc1[N+](=O)[O-] the results were Mcl1-Noxa inh 50.8*, MCL1-BIM inh 9.6, RBBP9 inh -2.8, EBV gp42 inh 7.0, Mcl1 Bid PPI 15.3 and Bim-Mcl-1 2.0.
`COC(=O)C1=C(O)/C(=C\c2ccc(CNS(=O)(=O)c3ccc(Cl)cc3)o2)N=C1C` gave Mcl1-Noxa inh 30.9, MCL1-BIM inh 25.6, RBBP9 inh 2.8, EBV gp42 inh -10.9, Mcl1 Bid PPI -25.7 and Bim-Mcl-1 -5.0.
Screening O=C1CN(C(=O)CNCc2ccccc2)c2ccccc2N1 returned Mcl1-Noxa inh 43.7, MCL1-BIM inh -2.6, RBBP9 inh -6.3, EBV gp42 inh -1.1 and Mcl1 Bid PPI 69.3*.
CCOC(=O)C[n+]1c(C)sc2ccc(OC)cc21 was read as Mcl1-Noxa inh 53.8*, MCL1-BIM inh 2.8, RBBP9 inh -17.9, EBV gp42 inh 3.1, Mcl1 Bid PPI -94.8 and Bim-Mcl-1 -3.0.
COc1ccc(C2(C)NC(=O)N(CC(=O)NCCC3=CCCCC3)C2=O)cc1OC (configuration not stated) was read as Mcl1-Noxa inh 6.0, MCL1-BIM inh -21.2, RBBP9 inh -6.0, EBV gp42 inh -21.4, Mcl1 Bid PPI 84.3* and Bim-Mcl-1 -1.0.
`O=c1[nH]c(/C=C/c2ccccn2)nc2ccccc12` gave MCL1-BIM inh 2.2.
For Cc1ccccc1NCCC(=O)Nc1ccc(Cl)cc1 the results were MCL1-BIM inh 5.4.
Screening Cc1ccc(S(=O)(=O)Nc2ccc(NC(=O)Nc3cccc(C(F)(F)F)c3)cc2)cc1 returned Mcl1-Noxa inh 12.9, MCL1-BIM inh -3.1, RBBP9 inh -14.5, EBV gp42 inh 6.8, Mcl1 Bid PPI -8.9 and Bim-Mcl-1 0.0.
Screening Cc1cc(NC(=O)CSc2nc(-c3ccc(F)cc3)cs2)no1 returned Mcl1-Noxa inh 85.7*, MCL1-BIM inh -6.9, RBBP9 inh -3.3, EBV gp42 inh -18.4, Mcl1 Bid PPI -41.1 and Bim-Mcl-1 1.0.
`COc1cccc2c1c(NC(=O)Nc1ccc(F)cc1F)nn2C` gave Mcl1-Noxa inh 5.1, MCL1-BIM inh -5.0, RBBP9 inh -7.1, EBV gp42 inh 6.0 and Mcl1 Bid PPI 67.0*.
